Like-named read-outs stand apart in the source and are kept apart here.
What was measured:
HepG-2 = assay: Cytotoxicity assay; type: cell-based, Human; details: for IC50: read-out: IC50 HepG-2; for SI (selectivity indices): LO2 vs HepG-2, 48 h
LO2 = assay: Cytotoxicity assay; type: cell-based; details: read-out: IC50 LO2
HepG-2 cells [1] = assay: Intracellular ROS measurements; type: cell-based, Human; details: HepG-2, 5 μM, 24 h
Procedure, shortened: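 Using a kit protocol, HepG-2 were incubated with 5 μM test compound in serum-free medium for 24 h at 37 °C. 2 μM H2DCF-DA was then added and cells washed with serum-free medium. Fluorescence measured by flow cytometry and expressed relative to untreated control.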

cyclin E = assay: Western blot, cyclin E expression; type: cell-based, Human; details: HepG-2, 5 μM, 24 h
Procedure, shortened: (§1)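 HepG-2 seeded at 1 × 10^5 cells per mL, grown 24 h, then given 5 μM test compound for 24 h. Cells washed in ice-cold PBS, lysed, and spun at 10000g for 15 min at 4 °C. Protein measured by […], separated by SDS-PAGE and transferred to PVDF on ice for 3 h. Blocked in 5% skim milk/TBST for 1 h at 25 °C, primary antibody overnight at 4 °C, secondary 1 h at 25 °C. ECL detection, normalized to β-actin and expressed relative to control. Student's t test.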

cyclin A = assay: Western blot, cyclin A expression; type: cell-based, Human; details: HepG-2, 5 μM, 24 h
Procedure, shortened: as §1

ferritin = assay: Western blot, ferritin expression; type: cell-based, Human; details: HepG-2, 5 μM, 24 h
Procedure, shortened: as §1

HepG-2 cells [2] = assay: Cell apoptosis assay; type: cell-based, Human; details: HepG-2, 5 μM, 24 h
Procedure, shortened: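 HepG-2 (1 × 10^6 cells per mL) exposed to 5 μM test compound for 24 h at 37 °C in 5% CO2. Resuspended in binding buffer (140 mM NaCl, 2.5 mM CaCl2, 10 mM Hepes/NaOH, pH 7.4) and stained with Annexin V and PI for 20 min at room temperature using a kit protocol. Early and late apoptotic fractions measured by flow cytometry.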

HepG-2 cells [3] = assay: Cell cycle distribution analysis; type: cell-based, Human; details: HepG-2, 5 μM, 24 h
Procedure, shortened: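 HepG-2 seeded at 1 × 10^5 cells per mL, settled 12 h at 37 °C in 5% CO2. Exposed to 5 μM test compound for 24 h, washed with cold PBS (pH 7.4) and fixed in 75% EtOH for 12 h at −20 °C. Treated with RNase (2.5 mg mL−1), stained with propidium iodide for 0.5 h, then run on a flow cytometer, 10000 events per sample.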

Cdk 2 = assay: Western blot, Cdk 2 expression; type: cell-based, Human; details: HepG-2, 5 μM, 24 h
Procedure, shortened: as §1

[4] = test system: transferrin receptor-1 (TfR1); assay: Western blot, TfR1 expression; type: cell-based, Human; details: HepG-2, 5 μM, 24 h
Procedure, shortened: as §1

`NC1=N[N+]2=C(c3ccccc3)c3cccc[n+]3[Ga-2]2([Cl])([Cl])[S]1` [C1, Dichlorido[2-(phenyl(pyridin-2-yl)methylene)hydrazinecarbothioamide-N,N′,S]gallium(III)] gave an IC50 (HepG-2; HepG-2 cells, 48 h, MTT) of 5750 ± 540 nM and an IC50 (LO2; LO2 normal cells, 48 h, MTT) of 33.8 ± 2.13 µM.

Work on `CNC1=N[N+]2=C(c3ccccc3)c3cccc[n+]3[Ga-2]2([Cl])([Cl])[S]1` [C2, Dichlorido[N-methyl-2-(phenyl(pyridin-2-yl)methylene)hydrazinecarbothioamide-N,N,S]-gallium(III)] yielded an IC50 (HepG-2; HepG-2 cells, 48 h, MTT) of 2760 ± 390 nM and an IC50 (LO2; LO2 normal cells, 48 h, MTT) of 25.8 ± 2.93 µM.

For `CCNC1=N[N+]2=C(c3ccccc3)c3cccc[n+]3[Ga-2]2([Cl])([Cl])[S]1` [C3, Dichlorido[N-ethyl-2-(phenyl(pyridin-2-yl)methylene)hydrazinecarbothioamide-N,N,S]-gallium(III)], the IC50 (HepG-2; HepG-2 cells, 48 h, MTT) was 1230 ± 90 nM and the IC50 (LO2; LO2 normal cells, 48 h, MTT) was 26.6 ± 3.86 µM.

In the case of `[Cl][Ga-2]12([Cl])[S]C(NC3CCCCC3)=N[N+]1=C(c1ccccc1)c1cccc[n+]12` [C4, Dichlorido[N-cyclohexyl-2-(phenyl(pyridin-2-yl)methylene)hydrazinecarbothioamide-N,N,S]-gallium(III)], the IC50 (HepG-2; HepG-2 cells, 48 h, MTT) is reported as 970 ± 20 nM and the IC50 (LO2; LO2 normal cells, 48 h, MTT) is reported as 20.4 ± 1.13 µM.

For `N.N.[Cl][Pt][Cl]` [Cisplatin, reference compound], the IC50 (HepG-2; HepG-2 cells, 48 h, MTT) was 22400 ± 2210 nM and the IC50 (LO2; LO2 normal cells, 48 h, MTT) was 21.3 ± 2.35 µM.

`[Cl][Ga]([Cl])[Cl]` [GaCl3, reference compound] was tested, and the anticancer activity (HepG-2; 50 μM) was “not observed”, the IC50 (HepG-2; HepG-2 cells, 48 h, MTT) was over 50000 nM and the IC50 (LO2; LO2 normal cells, 48 h, MTT) was over 50 µM.

In the case of `NC(=S)NN=C(c1ccccc1)c1ccccn1` [L1, 2-(Phenyl(pyridin-2-yl)methylene)hydrazinecarbothioamide], the IC50 (HepG-2; Homo sapiens, HepG2, 48 h) is reported as 11400 ± 210 nM, the “SI (selectivity indices)” value (HepG-2) is reported as 3.84 and the IC50 (LO2; Homo sapiens, L02, 48 h) is reported as 43.6 ± 2.84 µM.

In the case of `CNC(=S)NN=C(c1ccccc1)c1ccccn1` [L2, N-Methyl-2-(phenyl(pyridin-2-yl)methylene)hydrazinecarbothioamide], the IC50 (HepG-2; Homo sapiens, HepG2, 48 h) is reported as 4560 ± 110 nM, the “SI (selectivity indices)” value (HepG-2) is reported as 7.84 and the IC50 (LO2; Homo sapiens, L02, 48 h) is reported as 35.8 ± 2.19 µM.

For `CCNC(=S)NN=C(c1ccccc1)c1ccccn1` [L3, N-Ethyl-2-(phenyl(pyridin-2-yl)methylene)hydrazinecarbothioamide], the IC50 (HepG-2; Homo sapiens, HepG2, 48 h) was 2430 ± 100 nM, the “SI (selectivity indices)” value (HepG-2) was 13.57 and the IC50 (LO2; Homo sapiens, L02, 48 h) was 33 ± 3.64 µM.

With `S=C(NN=C(c1ccccc1)c1ccccn1)NC1CCCCC1` [L4, N-Cyclohexyl-2-(phenyl(pyridin-2-yl)methylene)hydrazinecarbothioamide] the IC50 (HepG-2; Homo sapiens, HepG2, 48 h) was 1320 ± 90 nM, the “SI (selectivity indices)” value (HepG-2) was 22.97 and the IC50 (LO2; Homo sapiens, L02, 48 h) was 30.3 ± 2.16 µM.

For `CN(C)C(=S)NN=C(c1ccccc1)c1ccccn1` [L5, N,N-dimethyl-2-(phenyl(pyridin-2-yl)methylene)hydrazinecarbothioamide], the IC50 (HepG-2; Homo sapiens, HepG2, 48 h) was 570 ± 40 nM, the “SI (selectivity indices)” value (HepG-2) was 41.84 and the IC50 (LO2; Homo sapiens, L02, 48 h) was 23.9 ± 2 µM.

For `CN(C(=S)NN=C(c1ccccc1)c1ccccn1)C1CCCCC1` [L6, N-Cyclohexyl-N-methyl-2-(phenyl(pyridin-2-yl)methylene)hydrazinecarbothioamide], the “percentage of intracellular ROS level relative to the control” value (HepG-2 cells [1]) was 17.12%, the IC50 (HepG-2; Homo sapiens, HepG2, 48 h) was 320 ± 20 nM and the “SI (selectivity indices)” value (HepG-2) was 36.06. For the same molecule, the IC50 (LO2; Homo sapiens, L02, 48 h) was 11.5 ± 0.54 µM, the “cyclin E expression level” value (cyclin E) was “significant (p < 0.05) decreased” and the “cyclin A expression level” value (cyclin A) was “significant (p < 0.05) decreased”. The “expression of ferritin relative to the control group” value (ferritin) was 0.72 fold, the “percentage of early apoptosis and late apoptosis relative to the control” value (HepG-2 cells [2]) was 24.87% and the “G1 phase cell proportion” value (HepG-2 cells [3]) was “increase”. The “percentage of G2 phase cells compared to the vehicle-treated control” value (HepG-2 cells [3]) was “reduced”, the “Cdk 2 expression level” value (Cdk 2) was “significant (p < 0.05) decreased” and the “expression of TfR1 compared to the vehicle-treated control” value [4] was “about 1.43 fold”.

From publication PMC9053741 (RSC Advances, 2020)
